# Results: ChEMBL document CHEMBL1770060, “Diaryl urea analogues of SB-334867 as orexin-1 receptor antagonists” (Bioorg Med Chem Lett, 2011)
# Activity calls are given as the source filed them. No cut-off for these calls is given here.
# Assays:
# [1] = biological target: T1, Orexin receptor type 2 (Homo sapiens) (UniProt O43614); test: Agonist activity at OX2 receptor expressed in CHO cells at 10 uM by FlexStation assay; assay type: functional, cell-based
# T1 sequence (whole entry): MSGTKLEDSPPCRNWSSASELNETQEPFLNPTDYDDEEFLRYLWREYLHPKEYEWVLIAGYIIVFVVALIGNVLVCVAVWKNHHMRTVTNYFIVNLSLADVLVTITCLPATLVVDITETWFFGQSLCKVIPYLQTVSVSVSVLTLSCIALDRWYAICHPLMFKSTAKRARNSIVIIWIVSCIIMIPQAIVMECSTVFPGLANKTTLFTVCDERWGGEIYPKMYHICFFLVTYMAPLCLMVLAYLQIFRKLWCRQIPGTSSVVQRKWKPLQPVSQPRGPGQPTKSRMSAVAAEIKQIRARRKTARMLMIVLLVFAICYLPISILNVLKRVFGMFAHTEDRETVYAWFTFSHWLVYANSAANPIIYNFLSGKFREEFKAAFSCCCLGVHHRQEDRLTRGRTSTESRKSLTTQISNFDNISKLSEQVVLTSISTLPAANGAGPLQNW
# Procedure, shortened: (§1)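 Separate cell lines stably expressing OX1 or OX2 receptor were loaded with calcium-sensitive dye for 1 h. Compounds were tested alone at 10 µM for intrinsic agonist activity, read as a rise in fluorescence (intracellular calcium) on the FlexStation.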
# [2] = biological target: T2, Orexin/Hypocretin receptor type 1 (Homo sapiens) (UniProt O43613); test: Agonist activity at OX1 receptor expressed in CHO cells at 10 uM by FlexStation assay; assay type: functional, cell-based; procedure, shortened: as §1
# T2 sequence (whole entry): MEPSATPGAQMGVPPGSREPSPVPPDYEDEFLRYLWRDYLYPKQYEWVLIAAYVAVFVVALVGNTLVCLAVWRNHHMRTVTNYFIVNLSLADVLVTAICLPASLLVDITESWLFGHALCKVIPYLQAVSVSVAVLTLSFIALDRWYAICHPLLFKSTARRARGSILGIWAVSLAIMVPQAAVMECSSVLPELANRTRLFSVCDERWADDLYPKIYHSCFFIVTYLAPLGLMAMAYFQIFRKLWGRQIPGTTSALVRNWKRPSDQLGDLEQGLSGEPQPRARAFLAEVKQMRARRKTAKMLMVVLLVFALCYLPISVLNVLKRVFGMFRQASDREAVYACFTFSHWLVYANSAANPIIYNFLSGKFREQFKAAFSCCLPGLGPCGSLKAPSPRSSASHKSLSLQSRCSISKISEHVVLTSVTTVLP
# [3] = biological target: T1, Orexin receptor type 2 (Homo sapiens); test: Antagonist activity at OX2 receptor expressed in CHO cells assessed as inhibition of orexin-A-induced calcium mobilization by FlexStation assay; assay type: functional, cell-based
# Procedure, shortened: (§2)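 Cells stably expressing OX1 or OX2 receptor, dye-loaded 1 h. EC50s came from a three-parameter logistic fit. Ke = [L]/(DR−1), DR = A'/A. Duplicates; ≥3 (OX1) or ≥2 (OX2) independent experiments.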
# [4] = biological target: T2, Orexin/Hypocretin receptor type 1 (Homo sapiens); test: Antagonist activity at OX1 receptor expressed in CHO cells assessed as inhibition of orexin-A-induced calcium mobilization by FlexStation assay; assay type: functional, cell-based; procedure, shortened: as §2
# [5] = Selectivity ratio of Ke for OX2 receptor to Ke for OX1 receptor
SMILES,Activity [1],Activity [2],Ke [3],Ke [4],Ratio Ke [5]
O=C(Nc1ccc2c(c1)OCO2)Nc1ccnc2c(F)cccc12,inactive,inactive,1620 nM,13.4 nM,
CN(C)c1ccc(CC(=O)Nc2ccnc3c(F)cccc23)cc1,inactive,inactive,> 10000 nM,> 10000 nM,
Cc1nc2ccc(NC(=O)Nc3ccnc4cccnc34)cc2o1,inactive,inactive,1190 nM,45 nM,50
COc1ccc(NC(=O)Nc2ccnc3c(F)cccc23)cc1OC,inactive,inactive,> 10000 nM,965 nM,> 10
